From PubChem BioAssay
The list is not random: actives were taken first. Their share in the collection is about 10%.
Diaphorase act: activates diaphorase or chemically reduces, flagging diaphorase assay artifacts | Diaphorase/resazurin coupled assay, resorufin fluorescence, 16 min; stronger effect = higher value; 1 = vehicle wells, 0 = NADH-free wells | AID 1229 | hit rate 0.005% among 190,000 | activation factor at 20 µM;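 active means diaphorase activity raised at least twofold by the compound at 20 µM; inactive means activation factor below 2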
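Material: bacterial diaphorase enzyme (C. kluyveri); amount: enzyme 0.07 U/mL final; reagent: NADH substrate 0.114 mM plus resazurin dye 0.1 mM, final; doses: single compound dose of 20 µM, 1% DMSO final; timing: 16 min enzyme reaction, ambient temperature; measured by: fluorescence of resorufin, 544 nm excitation, 590 nm emission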
PMI activator: phosphomannose isomerase (human) activation. P34949. purified human PMI, coupled resazurin fluorescence, 20 min; stronger effect = higher value; 1 = vehicle control, 0 substrate-free wells. activation factor at 20 µM. hit rate 0.005% among 190,000;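 active means activation factor of 2 or more at 20 µM, relative to plate controls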
Target sequence (P34949 whole entry, looked up): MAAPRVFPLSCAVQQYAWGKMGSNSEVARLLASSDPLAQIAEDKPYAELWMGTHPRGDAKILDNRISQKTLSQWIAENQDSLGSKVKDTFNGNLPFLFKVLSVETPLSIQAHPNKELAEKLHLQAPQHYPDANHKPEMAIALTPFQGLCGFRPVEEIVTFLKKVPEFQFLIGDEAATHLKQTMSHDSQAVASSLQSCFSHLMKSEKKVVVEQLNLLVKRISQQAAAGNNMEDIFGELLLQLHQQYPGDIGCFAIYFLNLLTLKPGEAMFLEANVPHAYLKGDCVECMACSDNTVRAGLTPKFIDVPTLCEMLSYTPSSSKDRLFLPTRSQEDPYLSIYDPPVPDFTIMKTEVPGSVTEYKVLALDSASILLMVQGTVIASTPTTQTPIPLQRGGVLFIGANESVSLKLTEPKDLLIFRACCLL
Lmaj promast: reduces viability of Leishmania major promastigotes; resazurin fluorescence viability; inhibition, % at 10 µM; hit rate 9% among 200,000; in the data active means inhibition above about 50%;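 further: promastigotes grown with compound for 44 hours at 28 °C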
PMI act hi M6P: PMI (human) activation, high substrate. activation factor at 20 µM. P34949. AID 1216. hit rate 0.34% among 190,000. coupled PMI enzyme assay, resazurin fluorescence, 20 min; stronger effect = higher value; 1 = untreated enzyme, 0 = substrate-free blank;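 active means activation factor of 2 or more at 20 µM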
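Test system: Human PMI in coupled enzyme assay | Input: 15 ng/mL PMI | Medium: HEPES-buffered pH 7.4 with magnesium and detergent | Compound: One concentration, 20 µM, in 1% DMSO | Incubation: Enzyme reaction with compound 20 min at room temperature | Detection: Diaphorase-driven resazurin-to-resorufin fluorescence, excitation 544, emission 590 nm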
WT yeast gro inh: growth inhibition of WT yeast, mitochondrial fusion screen. mitochondrial fusion phenotypic screen, WT strain. inhibition, % at 10 µM. hit rate 2.1% among 190,000; in the data active means inhibition above about 58%; tested in S. cerevisiae
* marks the source's active call; other numbers are inactive results.

SMILES	Diaphorase act	PMI activator	Lmaj promast	PMI act hi M6P	WT yeast gro inh
COc1ccc(NC(=S)N2CCN(C(=O)C3CCCO3)CC2)c(OC)c1 (centres undefined)	0.9	1	25	0.9	-9
COc1ccc(N(CC(=O)NCc2ccc(C)cc2)S(=O)(=O)c2c(C)nn(C)c2C)cc1	1	1	1	0.9	-4
CC(NC(=O)COC(=O)c1ccc(N(C)C)cc1)c1ccccc1 (centres undefined)	0.9	0.9	-5	0.8	8
Cn1c(O)c(N=NC(=O)c2ccccc2O)c2ccccc21	0.9	1	3	1	9
CN(C)CC1CCCCC1OC(=O)c1ccc(Br)cc1 (centres undefined)	1.1	1.2	74*	1.1	-2
CC(/C=C/c1ccccc1)=N\NC(=S)NC(C)C	1	1	-7	1	71*
Cn1c(-c2nnn(-c3ccc(F)cc3)n2)cc2ccccc21	1	1.2	8	1	0
CCOC(=O)c1[nH]ncc1CN1CCCC(C(=O)c2ccc(OC)c(OC)c2)C1 (centres undefined)	1	1	-2	1	-4
O=S(=O)(O)c1ccc(N2N=C(c3ccccc3)CC2c2ccccc2)cc1 (centres undefined)	1	1.3	-4	1.1	-10
O=C1CCCc2oc3c(c21)CCCC3	0.8	1	-3	0.9	-5
Cc1ccc(CNC(=O)[C@H](C)[C@H]2C[C@]2(C)[C@H](NC(=O)OCc2ccccc2)c2ccccc2)o1	0.9	1.1	7	1.1	9
COc1ccccc1-n1c(=O)oc2ccc(Cl)cc2c1=O	1.1	0.9	0	1	76*
Cc1occc1C(=O)N=Nc1c(O)n(C)c2ccccc12	1	0.9	71*	1	4
O=S(=O)(c1ccc(Cl)cc1)N(CCCN1CCOCC1)Cc1cccs1	0.8	1	68*	1	5
CS(=O)(=O)N1CCC(C(=O)Nc2cc(Cl)cc(Cl)c2)CC1	0.8	1.1	-2	1	-10
Cc1cc(-c2nn(-c3ccccc3F)cc2CN2CCC(C(N)=O)CC2)c(C)s1	0.8	0.9	1	0.9	2
CC1CCN(S(=O)(=O)c2ccc(NC(=O)CN3CCCC(C)C3)cc2)CC1 (centres undefined)	0.9	1	89*	1	-11
O=c1c(-c2ccc(Cl)cc2)cnc2n1CCS2	0.9	1	-5	1	6
Cc1ccc([N+](=O)[O-])cc1S(=O)(=O)NCCc1c(C)[nH]c2c(C)cccc12	0.9	1	66*	1	-15
COc1ccc(NC(=S)NC2CCCCCC2)c(OC)c1	0.8	1	77*	1	64*
O=C(C1CCCN(S(=O)(=O)Cc2ccccc2)C1)N1CCc2ccccc21 (centres undefined)	0.9	0.9	73*	1	6
COCCCNCCOc1ccc(C(C)(C)c2ccccc2)cc1	0.9	1	100*	1	37
CCOc1cc(CNC(C)(C)CO)cc(Br)c1OCc1ccc(Cl)cc1Cl	1.1	0.9	100*	1	88*
O=C(NNS(=O)(=O)c1ccc(F)cc1)C1CCN(S(=O)(=O)c2ccccc2)CC1	0.9	1.1	4	1	3
CCn1c(=O)n(CC)c2cc(S(=O)(=O)N3CCc4ccccc43)ccc21	0.8	0.9	87*	0.9	12
SMILES	Diaphorase act	PMI activator	Lmaj promast	PMI act hi M6P	WT yeast gro inh
Cc1cc(C)n(C(=O)c2sc3cc(F)ccc3c2Cl)n1	1	0.9	-7	1	2
O=C(Nc1ccccc1)c1ccc(S(=O)(=O)NCc2ccco2)cc1	0.9	1	8	1	0
Cc1ccc(N(C(C)C(=O)NCc2ccncc2)S(C)(=O)=O)cc1C (centres undefined)	0.9	1	-9	0.9	-4
Cc1cccc(N=N/C(=C\O)C(=O)c2ccc(Br)cc2)c1	0.8	0.8	29	0.9	96*
COC(=O)c1cc(Br)c(N)cc1OC	0.9	1	-2	1.1	3
COc1ccccc1NC(=S)NCCSc1ccc(C)cc1	0.7	0.8	2	0.9	71*
CSc1nc2c(c(=O)[nH]1)C(c1cccc(Br)c1)CC(=O)N2 (centres undefined)	1	1.1	-9	1.1	-7
COc1ccc(C=C2C(=O)c3ccccc3C2=O)cc1O	0.6	0.8	14	0.4	10
CCC1(C)N=C(c2ccc3c(c2)OCO3)CC(c2ccccc2O)N1 (centres undefined)	0.9	0.8	95*	0.9	20
Cc1cccc(NC(=S)N(CCCN2CCOCC2)Cc2cn(C)c3ccccc23)c1	0.8	0.8	90*	0.9	21
Cc1ccc(CSCCNC(=O)c2ccc(Cl)c(S(=O)(=O)N3CCOCC3)c2)cc1	0.9	1	4	1	16
CCN(CC)S(=O)(=O)c1ccc2c(c1)N(CC(=O)Nc1cccnc1Cl)C(=O)CO2	0.9	0.9	0	0.8	-8
CC1(C)CC(=O)C2=C(C1)OC(N)=C(C#N)C2c1ccoc1 (centres undefined)	1	1.1	0	1	-3
CCCCn1c(NC(=O)c2ccccc2)c(C#N)c2nc3ccccc3nc21	0.7	0.7	97*	0.5	11
Cc1ccc(-n2ncc(C(=O)Nc3cc(Cl)ccc3Cl)c2C2CCNCC2)cc1	0.9	1.2	-7	1.1	5
COc1ccc(N2CCN(c3nc(NCCO)nc(N4CCOCC4)n3)CC2)cc1	0.9	0.9	6	1	15
CN1C(=O)COc2ccc(C(=O)c3ccccc3C(=O)O)cc21	1	1.3	-7	1.3	-13
Cc1cccc(NC(=S)NNC(=S)NCc2ccccc2)c1	0.9	0.9	-6	1	7
CNC(=S)NCCC(c1ccccc1)c1ccccc1	0.8	1	1	1	67*
COc1ccc(CCNC(=O)C2CCN(S(=O)(=O)c3c(C)noc3C)CC2)cc1OC	0.9	0.9	53*	0.9	-1
O=C(NCc1ccco1)c1nc2nc(-c3cccs3)cc(C(F)(F)F)n2n1	0.7	1.1	4	1	-1
COc1cccc(/C=N/NC(=O)c2cc3c(OC)cccc3[nH]2)c1O	0.9	1.2	95*	1.2	6
Cc1ccc(S(=O)(=O)N(C)CC(=O)OCC(=O)NC(c2ccccc2)c2ccccc2)cc1	0.9	1	-6	1	-24
COc1ccc(C)cc1N(C(=O)c1ccc(F)cc1)c1nc2ccccc2s1	0.8	0.9	25	0.9	69*
Cc1[nH]c2ccccc2c1CCN(Cc1cccnc1)C(=S)Nc1ccc(F)cc1	1	1	100*	0.9	-28
N=c1n(CC(=O)c2ccc([N+](=O)[O-])cc2)c2ccccc2n1Cc1ccccc1Cl	0.9	1	101*	1	5
